Measurements: ChEMBL document CHEMBL1687761 (2010)

Key:
Assay type in all cases: functional
Escherichia coli [1] = experiment: Antimicrobial activity against Escherichia coli XL1-Blue harboring pLBII-VIM-2 plasmid expressing VIM-2 W87A mutant beta-lactamase by broth microdilution method
How it was run: (§1)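 Isogenic E. coli XL-1 strains carried pLBII-VIM-2 encoding wild-type or mutant VIM-2, or the empty pBC-SK vector. β-Lactam MICs were determined by CLSI broth microdilution in cation-adjusted Mueller-Hinton broth.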

Escherichia coli [2] = experiment: Antimicrobial activity against Escherichia coli XL1-Blue harboring pLBII-VIM-2 plasmid expressing VIM-2 W87F mutant beta-lactamase by broth microdilution method; how it was run: as §1
Escherichia coli [3] = experiment: Antimicrobial activity against Escherichia coli XL1-Blue harboring pLBII-VIM-2 plasmid expressing VIM-2 beta-lactamase by broth microdilution method; how it was run: as §1
Escherichia coli [4] = experiment: Antimicrobial activity against Escherichia coli XL1-Blue harboring pBC-SK plasmid by broth microdilution method; how it was run: as §1
Escherichia coli [5] = experiment: Antimicrobial activity against Escherichia coli XL1-Blue harboring pLBII-VIM-2 plasmid expressing VIM-2 A64W mutant beta-lactamase by broth microdilution method; how it was run: as §1
Escherichia coli [6] = experiment: Antimicrobial activity against Escherichia coli XL1-Blue VIM-2 W87M mutant beta-lactamase by broth microdilution method
Escherichia coli [7] = experiment: Antimicrobial activity against Escherichia coli XL1-Blue VIM-2 F61C mutant beta-lactamase by broth microdilution method
Escherichia coli [8] = experiment: Antimicrobial activity against Escherichia coli XL1-Blue VIM-2 W87F mutant beta-lactamase by broth microdilution method
Escherichia coli [9] = experiment: Antimicrobial activity against Escherichia coli XL1-Blue VIM-2 W87I mutant beta-lactamase by broth microdilution method
Escherichia coli [10] = experiment: Antimicrobial activity against Escherichia coli XL1-Blue VIM-2 F61H mutant beta-lactamase by broth microdilution method
Escherichia coli [11] = experiment: Antimicrobial activity against Escherichia coli XL1-Blue VIM-2 W87K mutant beta-lactamase by broth microdilution method
Escherichia coli [12] = experiment: Antimicrobial activity against Escherichia coli XL1-Blue VIM-2 F61V mutant beta-lactamase by broth microdilution method
Escherichia coli [13] = experiment: Antimicrobial activity against Escherichia coli XL1-Blue VIM-2 F61N mutant beta-lactamase by broth microdilution method
Escherichia coli [14] = experiment: Antimicrobial activity against Escherichia coli XL1-Blue VIM-2 W87A mutant beta-lactamase by broth microdilution method
Escherichia coli [15] = experiment: Antimicrobial activity against Escherichia coli XL1-Blue VIM-2 W87Q mutant beta-lactamase by broth microdilution method
Escherichia coli [16] = experiment: Antimicrobial activity against Escherichia coli XL1-Blue VIM-2 F61W mutant beta-lactamase by broth microdilution method
Escherichia coli [17] = experiment: Antimicrobial activity against Escherichia coli XL1-Blue VIM-2 W87Y mutant beta-lactamase by broth microdilution method
Escherichia coli [18] = experiment: Antimicrobial activity against Escherichia coli XL1-Blue VIM-2 F61A mutant beta-lactamase by broth microdilution method
Escherichia coli [19] = experiment: Antimicrobial activity against Escherichia coli XL1-Blue VIM-2 W87R mutant beta-lactamase by broth microdilution method
Escherichia coli [20] = experiment: Antimicrobial activity against Escherichia coli XL1-Blue VIM-2 W87P mutant beta-lactamase by broth microdilution method
Escherichia coli [21] = experiment: Antimicrobial activity against Escherichia coli XL1-Blue VIM-2 F61G mutant beta-lactamase by broth microdilution method
Escherichia coli [22] = experiment: Antimicrobial activity against Escherichia coli XL1-Blue VIM-2 W87G mutant beta-lactamase by broth microdilution method
Escherichia coli [23] = experiment: Antimicrobial activity against Escherichia coli XL1-Blue VIM-2 F61Y mutant beta-lactamase by broth microdilution method
Escherichia coli [24] = experiment: Antimicrobial activity against Escherichia coli XL1-Blue VIM-2 F61T mutant beta-lactamase by broth microdilution method
Escherichia coli [25] = experiment: Antimicrobial activity against Escherichia coli XL1-Blue VIM-2 W87V mutant beta-lactamase by broth microdilution method
Escherichia coli [26] = experiment: Antimicrobial activity against Escherichia coli XL1-Blue VIM-2 W87L mutant beta-lactamase by broth microdilution method
Escherichia coli [27] = experiment: Antimicrobial activity against Escherichia coli XL1-Blue VIM-2 F61K mutant beta-lactamase by broth microdilution method
Escherichia coli [28] = experiment: Antimicrobial activity against Escherichia coli XL1-Blue VIM-2 F61L mutant beta-lactamase by broth microdilution method
Escherichia coli [29] = experiment: Antimicrobial activity against Escherichia coli XL1-Blue VIM-2 F61I mutant beta-lactamase by broth microdilution method
Escherichia coli [30] = experiment: Antimicrobial activity against Escherichia coli XL1-Blue VIM-2 F61S mutant beta-lactamase by broth microdilution method
Escherichia coli [31] = experiment: Antimicrobial activity against Escherichia coli XL1-Blue VIM-2 F61R mutant beta-lactamase by broth microdilution method
Escherichia coli [32] = experiment: Antimicrobial activity against Escherichia coli XL1-Blue VIM-2 W87S mutant beta-lactamase by broth microdilution method
Escherichia coli [33] = experiment: Antimicrobial activity against Escherichia coli XL1-Blue VIM-2 W87N mutant beta-lactamase by broth microdilution method
Escherichia coli [34] = experiment: Antimicrobial activity against Escherichia coli XL1-Blue VIM-2 F61P mutant beta-lactamase by broth microdilution method
Escherichia coli [35] = experiment: Antimicrobial activity against Escherichia coli XL1-Blue VIM-2 W87T mutant beta-lactamase by broth microdilution method

Measured: MIC

C[C@@H](O)[C@H]1C(=O)N2C(C(=O)O)=C(S[C@@H]3CN[C@H](C(=O)Nc4cccc(C(=O)O)c4)C3)[C@H](C)[C@H]12
≤ 0.03 µg/mL: Escherichia coli [1] | Escherichia coli [2] | Escherichia coli [4]
0.5 µg/mL: Escherichia coli [3] | Escherichia coli [5]

CO/N=C(\C(=O)N[C@@H]1C(=O)N2C(C(=O)[O-])=C(C[N+]3(C)CCCC3)CS[C@H]12)c1csc(N)n1
0.5 µg/mL: Escherichia coli [3] | Escherichia coli [5]
0.12 µg/mL: Escherichia coli [1]

CC1(C)S[C@@H]2[C@H](NC(=O)[C@H](N)c3ccccc3)C(=O)N2[C@H]1C(=O)O [AMPICILLIN]
64 µg/mL: Escherichia coli [3] | Escherichia coli [5]
8 µg/mL: Escherichia coli [2] | Escherichia coli [7] | Escherichia coli [30] | Escherichia coli [31] | Escherichia coli [34]
≥ 32 µg/mL: Escherichia coli [10] | Escherichia coli [12] | Escherichia coli [13] | Escherichia coli [16] | Escherichia coli [18] | Escherichia coli [21] | Escherichia coli [23] | Escherichia coli [24] | Escherichia coli [27] | Escherichia coli [28] | Escherichia coli [29]
not listed: Escherichia coli [1] | Escherichia coli [4]
≤ 4 µg/mL: all other assays above

C[C@H]1[C@H](NC(=O)/C(=N\OC(C)(C)C(=O)O)c2csc(N)n2)C(=O)N1S(=O)(=O)O [AZTREONAM]
0.12 µg/mL: Escherichia coli [1] | Escherichia coli [3] | Escherichia coli [5]

CO/N=C(\C(=O)N[C@@H]1C(=O)N2C(C(=O)O)=C(COC(C)=O)CS[C@H]12)c1csc(N)n1 [CEFOTAXIME]
> 32 µg/mL: Escherichia coli [3] | Escherichia coli [5]
0.12 µg/mL: Escherichia coli [1] | Escherichia coli [2] | Escherichia coli [4]

CO[C@@]1(NC(=O)Cc2cccs2)C(=O)N2C(C(=O)O)=C(COC(N)=O)CS[C@@H]21 [CEFOXITIN]
128 µg/mL: Escherichia coli [3] | Escherichia coli [5]
8 µg/mL: Escherichia coli [1] | Escherichia coli [2] | Escherichia coli [4]

CC(C)(O/N=C(\C(=O)N[C@@H]1C(=O)N2C(C(=O)[O-])=C(C[n+]3ccccc3)CS[C@H]12)c1csc(N)n1)C(=O)O [CEFTAZIDIME]
2 µg/mL: Escherichia coli [3] | Escherichia coli [5]
0.12 µg/mL: Escherichia coli [1] | Escherichia coli [2] | Escherichia coli [4]

CO/N=C(\C(=O)N[C@@H]1C(=O)N2C(C(=O)O)=C(CSc3nc(=O)c(O)nn3C)CS[C@H]12)c1csc(N)n1 [CEFTRIAXONE]
4 µg/mL: Escherichia coli [3] | Escherichia coli [5]
0.12 µg/mL: Escherichia coli [1] | Escherichia coli [2] | Escherichia coli [4]

CO/N=C(\C(=O)N[C@@H]1C(=O)N2C(C(=O)O)=C(COC(N)=O)CS[C@H]12)c1ccco1 [CEFUROXIME]
256 µg/mL: Escherichia coli [3] | Escherichia coli [5]
8 µg/mL: Escherichia coli [1] | Escherichia coli [2] | Escherichia coli [4]

CC(=O)OCC1=C(C(=O)O)N2C(=O)[C@@H](NC(=O)Cc3cccs3)[C@H]2SC1 [CEPHALOTHIN]
16 µg/mL: Escherichia coli [1] | Escherichia coli [4]
256 µg/mL: Escherichia coli [3] | Escherichia coli [5]

C[C@@H](O)[C@H]1C(=O)N2C(C(=O)O)=C(SCCNC=N)C[C@H]12 [IMIPENEM ANHYDROUS]
0.12 µg/mL: Escherichia coli [1]
1 µg/mL: Escherichia coli [3] | Escherichia coli [5]

C[C@@H](O)[C@H]1C(=O)N2C(C(=O)O)=C(S[C@@H]3CN[C@H](C(=O)N(C)C)C3)[C@H](C)[C@H]12 [MEROPENEM]
0.5 µg/mL: Escherichia coli [3] | Escherichia coli [5]
≤ 0.03 µg/mL: Escherichia coli [1] | Escherichia coli [2] | Escherichia coli [4]

CCN1CCN(C(=O)N[C@@H](C(=O)N[C@@H]2C(=O)N3[C@@H]2SC(C)(C)[C@@H]3C(=O)O)c2ccccc2)C(=O)C1=O [PIPERACILLIN]
0.5 µg/mL: Escherichia coli [1] | Escherichia coli [2] | Escherichia coli [4]
8 µg/mL: Escherichia coli [3] | Escherichia coli [5]
